Format in all cases: functional, cell-based
One experiment has as its system KB. Put plainly: Cytotoxicity against human KB cells after 72 hrs by SRB assay. A digest of the protocol: (§1)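 Cells seeded at 3–5 × 10^3 per well in RPMI-1640 with 10% FBS containing graded sample concentrations, exposed 72 h. Attached cells fixed with cold 50% trichloroacetic acid 30 min, stained with 0.04% SRB 30 min, bound dye dissolved in 10 mM Tris-base, absorbance read at 515 nm. Triplicate experiments; IC50 reported. KBvin is a vincristine-selected MDR KB subline.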

The nature of experiment [1]: Cytotoxicity against human KBVIN cells after 72 hrs by SRB assay. A digest of the protocol:
as §1

Another experiment has as its system DU-145. The experiment can be described thus: Cytotoxicity against human DU145 cells after 72 hrs by SRB assay. The procedure, abridged:
as §1

For a further experiment, the system named is A549. The experiment can be described thus: Cytotoxicity against human A549 cells after 72 hrs by SRB assay. A digest of the protocol: as §1

Where only a bound is given, the exact number is not on record here.

One may read the IC50 as the point on the concentration scale where inhibition reaches its midpoint. A higher IC50 goes with a need for much substance. For the compound `CCCN(C(=O)C1=CC(C)(C)N([O])C1(C)C)C(C(=O)N[C@@H]1c2cc3c(cc2[C@@H](c2cc(OC)c(OC)c(OC)c2)[C@H]2C(=O)OC[C@@H]21)OCO3)c1ccc(OC)cc1` (some centres undefined), the IC50 (with KB; in experiment [1] (kbvin); in the experiment on DU-145; in the experiment with A549) was greater than 20 µM in each case.

On to `CCCN(C(=O)C1=CC(C)(C)N([O])C1(C)C)C1(C(=O)N[C@@H]2c3cc4c(cc3[C@@H](c3cc(OC)c(OC)c(OC)c3)[C@H]3C(=O)OC[C@@H]32)OCO4)CCCCC1`, for which the IC50 (in the experiment with KB; in experiment [1] (kbvin); in the experiment on DU-145; in the experiment on A549) was greater than 20 µM each time.

Turning to `CCCC(C(=O)N[C@@H]1c2cc3c(cc2[C@@H](c2cc(OC)c(OC)c(OC)c2)[C@H]2C(=O)OC[C@@H]21)OCO3)N(C(=O)C1=CC(C)(C)N([O])C1(C)C)C(C)(C)C` (some centres undefined), the IC50 (in the experiment with KB; in experiment [1] (kbvin); with DU-145; in the experiment with A549) was greater than 20 µM each time.

For the compound `CCCC(C(=O)N[C@@H]1c2cc3c(cc2[C@@H](c2cc(OC)c(OC)c(OC)c2)[C@H]2C(=O)OC[C@@H]21)OCO3)N(CCC)C(=O)C1=CC(C)(C)N([O])C(C)(C)C1` (some centres undefined), the IC50 (in the experiment with KB; in experiment [1] (kbvin); in the experiment on DU-145; in the experiment on A549) was greater than 20 µM throughout.

Take `CCCC(C(=O)N[C@@H]1c2cc3c(cc2[C@@H](c2cc(OC)c(OC)c(OC)c2)[C@H]2C(=O)OC[C@@H]21)OCO3)N(CCC)C(=O)C1CC(C)(C)N([O])C(C)(C)C1` (some centres undefined): the IC50 (in the experiment on KB; in experiment [1] (kbvin); with DU-145; in the experiment on A549) was greater than 20 µM each time.

With `COc1cc([C@@H]2c3cc4c(cc3[C@@H](NC(=O)C(C)(C)OC(=O)C3=CC(C)(C)N([O])C3(C)C)[C@H]3COC(=O)[C@H]23)OCO4)cc(OC)c1OC`, the IC50 with KB came out at 2.32 µM; in experiment [1] (kbvin) it was 2.55 µM; in the experiment on DU-145, 2.39 µM; in the experiment on A549 it was 2.38 µM.

In the case of `COc1cc([C@@H]2c3cc4c(cc3[C@@H](NC(=O)C(OC(=O)C3=CC(C)(C)N([O])C3(C)C)c3ccccc3)[C@H]3COC(=O)[C@H]23)OCO4)cc(OC)c1OC` (some centres undefined), the IC50 (in the experiment with KB; in experiment [1] (kbvin); in the experiment with DU-145; with A549) was greater than 20 µM in each case.

Take `CCCC(OC(=O)C1=CC(C)(C)N([O])C1(C)C)C(=O)N[C@@H]1c2cc3c(cc2[C@@H](c2cc(OC)c(OC)c(OC)c2)[C@H]2C(=O)OC[C@@H]21)OCO3` (some centres undefined): the IC50 in the experiment on KB was determined as 7.12 µM; in experiment [1] (kbvin), 8.88 µM; with DU-145, 7.07 µM; in the experiment on A549, 8.86 µM.

As to `COc1cc([C@@H]2c3cc4c(cc3[C@@H](NC(=O)C3(OC(=O)C5=CC(C)(C)N([O])C5(C)C)CCCCC3)[C@H]3COC(=O)[C@H]23)OCO4)cc(OC)c1OC`, the half-maximal inhibitory concentration (IC50) in the experiment on KB was 9.24 µM; in experiment [1] (kbvin) it was 13.7 µM; in the experiment with DU-145, 8.74 µM; with A549, 9.52 µM.

Consider `COc1ccc(C(OC(=O)C2=CC(C)(C)N([O])C2(C)C)C(=O)N[C@@H]2c3cc4c(cc3[C@@H](c3cc(OC)c(OC)c(OC)c3)[C@H]3C(=O)OC[C@@H]32)OCO4)cc1` (some centres undefined), for which the IC50 with KB was found to be 0.6 µM; in experiment [1] (kbvin) it was 0.73 µM; in the experiment with DU-145 it was 0.63 µM; with A549, 0.75 µM.

As to `COc1cc([C@@H]2c3cc4c(cc3[C@@H](NC(=O)C(Cc3ccccc3)OC(=O)C3=CC(C)(C)N([O])C3(C)C)[C@H]3COC(=O)[C@H]23)OCO4)cc(OC)c1OC` (some centres undefined), the half-inhibitory concentration (IC50) with KB is 6.53 µM; in experiment [1] (kbvin), 7.71 µM; in the experiment with DU-145 it was 6.82 µM; with A549, 7.68 µM.

Regarding `COc1cc([C@@H]2c3cc4c(cc3[C@@H](NC(=O)C(OC(=O)C3=CC(C)(C)N([O])C3(C)C)c3ccco3)[C@H]3COC(=O)[C@H]23)OCO4)cc(OC)c1OC` (some centres undefined), the IC50 in the experiment on KB was found to be 7.12 µM; in experiment [1] (kbvin), 7.35 µM; with DU-145, 6.55 µM; with A549 it was 7.38 µM.

With `COc1cc([C@@H]2c3cc4c(cc3[C@@H](NC(=O)C(OC(=O)C3=CC(C)(C)N([O])C3(C)C)c3ccc5c(c3)OCO5)[C@H]3COC(=O)[C@H]23)OCO4)cc(OC)c1OC` (some centres undefined), the IC50 amounted to 1.12 µM with KB, 2.03 µM in experiment [1] (kbvin), 1.37 µM in the experiment with DU-145 and 1.46 µM in the experiment on A549.

Regarding `CCCC(OC(=O)C1CC(C)(C)N([O])C(C)(C)C1)C(=O)N[C@@H]1c2cc3c(cc2[C@@H](c2cc(OC)c(OC)c(OC)c2)[C@H]2C(=O)OC[C@@H]21)OCO3` (some centres undefined), the IC50 with KB was 6.58 µM; in experiment [1] (kbvin), 7.96 µM; in the experiment on DU-145, 7.13 µM; in the experiment with A549 it was 8.82 µM.

Regarding `CCCC(OC(=O)C1=CC(C)(C)N([O])C(C)(C)C1)C(=O)N[C@@H]1c2cc3c(cc2[C@@H](c2cc(OC)c(OC)c(OC)c2)[C@H]2C(=O)OC[C@@H]21)OCO3` (some centres undefined), the IC50 with KB is 6.88 µM; in experiment [1] (kbvin), 8.35 µM; with DU-145, 7.27 µM; in the experiment on A549 it was 9.05 µM.

In the case of `CCCC(C(=O)N[C@@H]1c2cc3c(cc2[C@@H](c2cc(OC)c(OC)c(OC)c2)[C@H]2C(=O)OC[C@@H]21)OCO3)N(C(=O)C1=CC(C)(C)N([O])C1(C)C)C1CCCCC1` (some centres undefined), the IC50 in the experiment with KB is 9.35 µM; in experiment [1] (kbvin), 8.83 µM; in the experiment with DU-145 it was 11 µM; in the experiment on A549, 8.98 µM.

Regarding `CCCC(C(=O)N[C@@H]1c2cc3c(cc2[C@@H](c2cc(OC)c(OC)c(OC)c2)[C@H]2C(=O)OC[C@@H]21)OCO3)N(C(=O)C1=CC(C)(C)N([O])C1(C)C)c1ccccc1` (some centres undefined), the IC50 amounted to 8.49 µM in the experiment with KB, 7.47 µM in experiment [1] (kbvin), 9.78 µM with DU-145 and 8.4 µM in the experiment on A549.

As for `COc1cc([C@@H]2c3cc4c(cc3[C@@H](NC(=O)C(c3ccccc3)N(C(=O)C3CC(C)(C)N([O])C(C)(C)C3)c3ccccc3)[C@H]3COC(=O)[C@H]23)OCO4)cc(OC)c1OC` (some centres undefined), the IC50 in the experiment with KB was 5.94 µM; in experiment [1] (kbvin), 6.45 µM; in the experiment on DU-145, 6.08 µM; with A549, 6.1 µM.

Regarding `CCCN(C(=O)C1=CC(C)(C)N([O])C1(C)C)C(C)(C)C(=O)N[C@@H]1c2cc3c(cc2[C@@H](c2cc(OC)c(OC)c(OC)c2)[C@H]2C(=O)OC[C@@H]21)OCO3`, the IC50 (in the experiment on KB; in experiment [1] (kbvin); in the experiment with DU-145; with A549) was greater than 20 µM in each case.

Regarding `CCCN(C(=O)C1=CC(C)(C)N([O])C(C)(C)C1)C(C)(C)C(=O)N[C@@H]1c2cc3c(cc2[C@@H](c2cc(OC)c(OC)c(OC)c2)[C@H]2C(=O)OC[C@@H]21)OCO3`, the IC50 (with KB; in experiment [1] (kbvin); with DU-145; in the experiment with A549) was greater than 20 µM throughout.

Take `CCCC(C(=O)N[C@@H]1c2cc3c(cc2[C@@H](c2cc(OC)c(OC)c(OC)c2)[C@H]2C(=O)OC[C@@H]21)OCO3)N(CCC)C(=O)C1=CC(C)(C)N([O])C1(C)C` (some centres undefined): the IC50 (in the experiment with KB; in experiment [1] (kbvin); in the experiment on DU-145; in the experiment on A549) was greater than 20 µM each time.

Regarding `CCCN(C(=O)C1=CC(C)(C)N([O])C1(C)C)C(C(=O)N[C@@H]1c2cc3c(cc2[C@@H](c2cc(OC)c(OC)c(OC)c2)[C@H]2C(=O)OC[C@@H]21)OCO3)c1ccccc1` (some centres undefined), the IC50 (in the experiment with KB; in experiment [1] (kbvin); with DU-145; with A549) was greater than 20 µM throughout.

Turning to `COc1cc([C@@H]2c3cc4c(cc3[C@@H](O[C@@H]3O[C@@H]5CO[C@@H](C)O[C@H]5[C@H](O)[C@H]3O)[C@H]3COC(=O)[C@H]23)OCO4)cc(OC)c1O` [ETOPOSIDE], the IC50 in experiment [1] (Homo sapiens, KBVIN, 72 h) was greater than 20 µM.

(Values after ChEMBL document CHEMBL3120116, “Toward synthesis of third-generation spin-labeled podophyllotoxin derivatives using isocyanide multicomponent reactions” (Eur J Med Chem, 2014).)
